Reference: ChEMBL document CHEMBL2311356, “The effect of 17-N substituents on the activity of the opioid κ receptor in nalfurafine derivatives” (Bioorg Med Chem Lett, 2013)

How the values were obtained:
[1] = Selectivity ratio of Ki for delta opioid receptor in mouse whole brain membranes without cerebellum to Ki for kappa opioid receptor in guinea pig cerebellum; assay type: cell membranes
[2] = Selectivity ratio of Ki for mu opioid receptor in mouse whole brain membranes without cerebellum to Ki for kappa opioid receptor in guinea pig cerebellum; assay type: cell membranes
[3] = molecular target: T1, Kappa-type opioid receptor (Homo sapiens, UniProt P41145); experiment: Agonist activity at human recombinant kappa opioid receptor expressed in CHO cells after 2 hrs by [35S]-GTPgammaS binding assay; assay type: functional, cell-based
T1 sequence (P41145 whole entry): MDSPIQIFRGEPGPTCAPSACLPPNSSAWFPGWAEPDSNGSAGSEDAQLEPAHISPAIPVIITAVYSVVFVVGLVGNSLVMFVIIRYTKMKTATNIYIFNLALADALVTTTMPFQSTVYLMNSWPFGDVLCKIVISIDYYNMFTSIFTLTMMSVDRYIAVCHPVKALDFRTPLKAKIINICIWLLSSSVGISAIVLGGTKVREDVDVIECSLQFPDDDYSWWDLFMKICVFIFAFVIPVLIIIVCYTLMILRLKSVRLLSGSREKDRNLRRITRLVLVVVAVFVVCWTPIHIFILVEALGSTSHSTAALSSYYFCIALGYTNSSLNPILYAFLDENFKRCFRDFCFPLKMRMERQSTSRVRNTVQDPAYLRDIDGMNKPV
Outline: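 CHO cell membranes carrying the recombinant human κ receptor were incubated with [³⁵S]GTPγS, GDP and the test agent. Values are means of four samples.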

Mu-type opioid receptor = Mu-type opioid receptor (Mus musculus, UniProt P42866); experiment: Displacement of [3H]DAMGO from mu opioid receptor in mouse whole brain membranes without cerebellum after 1 hr by liquid scintillation counting analysis; assay type: cell membranes, Membrane
Chain of Mu-type opioid receptor (P42866 whole entry): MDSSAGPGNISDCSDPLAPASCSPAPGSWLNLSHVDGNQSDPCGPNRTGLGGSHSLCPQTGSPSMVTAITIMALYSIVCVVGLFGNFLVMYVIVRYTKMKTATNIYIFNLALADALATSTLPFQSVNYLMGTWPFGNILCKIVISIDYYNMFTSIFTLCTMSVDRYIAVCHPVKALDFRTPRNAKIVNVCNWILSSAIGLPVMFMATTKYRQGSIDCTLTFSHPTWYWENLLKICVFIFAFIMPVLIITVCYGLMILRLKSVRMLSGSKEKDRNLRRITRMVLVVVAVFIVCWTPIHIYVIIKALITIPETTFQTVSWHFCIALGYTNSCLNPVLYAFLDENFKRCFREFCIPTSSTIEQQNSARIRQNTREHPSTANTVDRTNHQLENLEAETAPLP
Outline: (§1)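 Radioligand displacement from membranes used [³H]DAMGO for μ and [³H]DPDPE for δ, both on mouse whole brain without cerebellum. For κ it used [³H]U-69,593 on guinea pig cerebellum. Values are means of three samples.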

[4] = molecular target: Kappa-type opioid receptor (Cavia porcellus, UniProt P41144); experiment: Displacement of [3H]U69593 from kappa opioid receptor in guinea pig cerebellum after 1 hr by liquid scintillation counting analysis; outline: as §1
Chain of Kappa-type opioid receptor (Cavia porcellus, UniProt P41144) (P41144 whole entry): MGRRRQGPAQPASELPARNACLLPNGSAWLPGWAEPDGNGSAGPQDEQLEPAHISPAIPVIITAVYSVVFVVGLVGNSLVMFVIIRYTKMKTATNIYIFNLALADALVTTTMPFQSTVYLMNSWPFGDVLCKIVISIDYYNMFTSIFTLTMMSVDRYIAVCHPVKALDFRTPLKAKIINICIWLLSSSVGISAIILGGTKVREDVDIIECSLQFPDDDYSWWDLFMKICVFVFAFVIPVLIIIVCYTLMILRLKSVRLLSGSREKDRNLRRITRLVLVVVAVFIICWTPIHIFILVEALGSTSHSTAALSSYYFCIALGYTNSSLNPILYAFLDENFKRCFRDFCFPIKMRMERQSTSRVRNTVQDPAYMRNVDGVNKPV

[5] = molecular target: Delta-type opioid receptor (Mus musculus, UniProt P32300); experiment: Displacement of [3H]DPDPE from delta opioid receptor in mouse whole brain membranes without cerebellum after 1 hr by liquid scintillation counting analysis; assay type: cell membranes, Membrane; outline: as §1
Chain of Delta-type opioid receptor (P32300 whole entry): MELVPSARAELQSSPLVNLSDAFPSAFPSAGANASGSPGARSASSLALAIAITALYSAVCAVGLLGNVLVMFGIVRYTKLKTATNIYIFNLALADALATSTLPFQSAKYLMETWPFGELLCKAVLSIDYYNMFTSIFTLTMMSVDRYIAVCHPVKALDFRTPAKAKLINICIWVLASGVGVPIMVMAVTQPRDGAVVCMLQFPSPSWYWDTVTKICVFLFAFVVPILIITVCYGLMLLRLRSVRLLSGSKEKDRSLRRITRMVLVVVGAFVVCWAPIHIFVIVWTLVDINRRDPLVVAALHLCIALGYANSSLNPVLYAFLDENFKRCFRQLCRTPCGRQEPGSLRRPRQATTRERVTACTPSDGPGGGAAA

[6] = molecular target: T1, Kappa-type opioid receptor; experiment: Agonist activity at human recombinant kappa opioid receptor expressed in CHO cells after 2 hrs by [35S]-GTPgammaS binding assay relative to control; assay type: functional, cell-based
Outline: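 CHO cell membranes carrying the recombinant human κ receptor were incubated with [³⁵S]GTPγS, GDP and the test agent. U-69,593 served as the reference κ agonist. Values are means of four samples.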

Row | Structure (SMILES) | Ratio Ki [1] | Ratio Ki [2] | EC50 [3] [nM] | Ki (Mu-type opioid receptor) [nM] | Ki [4] [nM] | Ki [5] [nM] | Emax [6] [%]
1 | CCCN1CC[C@H]2c3c(ccc(O)c3O)C[C@@H]1[C@]2(O)CCCN(C)C(=O)/C=C/c1ccoc1 | 537 | 58.4 | 2.72 | 19.2 | 0.328 | 176 | 86.5
2 | CN(CCC[C@]1(O)[C@H]2CCN(C)[C@@H]1Cc1ccc(O)c(O)c12)C(=O)/C=C/c1ccoc1 | 48.6 | 3.77 | 11.3 | 2.77 | 0.735 | 35.7 | 90.4
3 | CN(CCC[C@]1(O)[C@H]2CCN(CC(F)F)[C@@H]1Cc1ccc(O)c(O)c12)C(=O)/C=C/c1ccoc1 | – | – | 22.4 | > 1000 | 2.19 | > 1000 | 101
4 | CN(CCC[C@]1(O)[C@H]2CCN(CC(F)(F)F)[C@@H]1Cc1ccc(O)c(O)c12)C(=O)/C=C/c1ccoc1 | – | – | 32.2 | > 1000 | 4.58 | > 1000 | 89
5 | CC(C)CN1CC[C@H]2c3c(ccc(O)c3O)C[C@@H]1[C@]2(O)CCCN(C)C(=O)/C=C/c1ccoc1 | 872 | 78.4 | 8.07 | 46.2 | 0.59 | 514 | 99.5
6 | CN(CCC[C@]1(O)[C@H]2CCN(CCF)[C@@H]1Cc1ccc(O)c(O)c12)C(=O)/C=C/c1ccoc1 | – | 16.6 | 2.23 | 8.39 | 0.507 | > 1000 | 95.2
7 | CCN1CC[C@H]2c3c(ccc(O)c3O)C[C@@H]1[C@]2(O)CCCN(C)C(=O)/C=C/c1ccoc1 | 818 | 17.6 | 3.79 | 11 | 0.625 | 512 | 97.4
8 | CN(C(=O)/C=C/c1ccoc1)[C@@H]1CC[C@@]2(O)[C@H]3Cc4ccc(O)c5c4[C@@]2(CCN3CC2CC2)[C@H]1O5 | – | – | – | – | – | – | 98.1
